Several values for one entry are separate records, joined by “and”; a condition that tells them apart may be missing. Equal values may be shown once.
Columns and labels:
[1] = tested on: dog; test: concentration in blood after dosing; negative times count back from the end of exposure; settings: dosed: tetrachloroethylene, inhalation, duration: 4 hr, male, beagle
Summary of the method: (§1)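 Points were largely digitised from plot screenshots with WebPlotDigitizer or otherwise copied from tables, and they remain in the units each source reported. They come from published in vivo toxicokinetic studies and two structured collections. Sampling and analytical methods follow each source and were often not reported.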

[2] = tested on: human; test: as above; settings: dosed: tetrachloroethylene, 144 ppm, inhalation, duration: 4 hr, male
Summary of the method: as §1

[3] = tested on: Rat; test: concentration in blood after dosing; negative times count back from the end of exposure; settings: dosed: 1,2-dichloroethane, inhalation, duration: 6 hr, Male, F344
[4] = tested on: rat; test: as above; settings: dosed: 1,2-dichloroethane, inhalation, duration: 6 hr, male
[5] = tested on: rat; test: concentration in blood after dosing; settings: dosed: 1,2-Dichloroethane, 100 mg/kg, oral, male, Wistar
[6] = tested on: rat; test: concentration in expired air after dosing; settings: dosed: hexachloroethane, 53.3 ppm, inhalation, duration: 6 hr
[7] = tested on: rat; test: concentration in expired air after dosing; settings: dosed: hexachloroethane, 53.3 ppm, inhalation, duration: 6 hr; remark: listed apart in the source

SMILES: ClC(Cl)=C(Cl)Cl [tetrachloroethylene]
- concentration in blood ([1]; 2.446 h, 142 ppm): 696 ng/mL
- concentration in blood ([1]; 2.79 h, 72 ppm): 345 ng/mL
- concentration in blood ([1]; 18.14 h, 72 ppm): 371 ng/mL
- concentration in blood ([1]; 18.34 h, 142 ppm): 848 ng/mL
- concentration in blood ([1]; 42.06 h, 72 ppm): 352 ng/mL
- concentration in blood ([1]; 42.32 h, 142 ppm): 798 ng/mL
- concentration in blood ([1]; 67.19 h, 72 ppm): 315 ng/mL
- concentration in blood ([1]; 67.21 h, 142 ppm): 681 ng/mL
- concentration in blood ([1]; 91.19 h, 72 ppm): 262 ng/mL
- concentration in blood ([1]; 92.53 h, 142 ppm): 603 ng/mL
- concentration in blood ([1]; 139.29 h, 72 ppm): 166 ng/mL
- concentration in blood ([1]; 139.47 h, 142 ppm): 405 ng/mL
- concentration in blood ([1]; 163.11 h, 72 ppm): 135 ng/mL
- concentration in blood ([1]; 163.12 h, 142 ppm): 314 ng/mL
- concentration in blood ([1]; -227 s, 72 ppm, during exposure): 200 ng/mL
- concentration in blood ([1]; -0.3342 h, 142 ppm, during exposure): 516 ng/mL
- concentration in blood ([2]; 2.478 h): 601 ng/mL
- concentration in blood ([2]; 18.43 h): 752 ng/mL
- concentration in blood ([2]; 42.35 h): 705 ng/mL
- concentration in blood ([2]; 67.23 h): 618 ng/mL
- concentration in blood ([2]; 92.18 h): 515 ng/mL
- concentration in blood ([2]; 139.2 h): 334 ng/mL
- concentration in blood ([2]; 163.09 h): 271 ng/mL
- concentration in blood ([2]; -0.3835 h, during exposure): 484 ng/mL

SMILES: ClCCCl [1,2-dichloroethane]
- concentration in blood ([3]; 295 s, 50 ppm): 962 ng/mL
- concentration in blood ([3]; 295 s, 250 ppm): 26800 ng/mL
- concentration in blood ([3]; 0.1443 h, 50 ppm): 815 ng/mL
- concentration in blood ([3]; 0.1443 h, 250 ppm): 24500 ng/mL
- concentration in blood ([3]; 0.2313 h, 50 ppm): 664 ng/mL
- concentration in blood ([3]; 0.2438 h, 250 ppm): 19700 ng/mL
- concentration in blood ([3]; 0.3184 h, 50 ppm): 495 ng/mL
- concentration in blood ([3]; 0.3308 h, 250 ppm): 15800 ng/mL
- concentration in blood ([3]; 0.4925 h, 50 ppm): 239 ng/mL
- concentration in blood ([3]; 0.4925 h, 250 ppm): 12300 ng/mL
- concentration in blood ([3]; 0.7413 h, 50 ppm): 131 ng/mL
- concentration in blood ([3]; 0.7413 h, 250 ppm): 8050 ng/mL
- concentration in blood ([3]; 0.99 h, 250 ppm): 5340 ng/mL
- concentration in blood ([3]; 1.488 h, 250 ppm): 1940 ng/mL
- concentration in blood ([3]; 1.973 h, 250 ppm): 664 ng/mL
- concentration in blood ([3]; 2.993 h, 250 ppm): 124 ng/mL
- concentration in blood ([3]; -18 s, 50 ppm, during exposure): 1360 ng/mL
- concentration in blood ([3]; -18 s, 250 ppm, during exposure): 30800 ng/mL
- concentration in blood ([3]; -3.002 h, 50 ppm, during exposure): 1340 ng/mL
- concentration in blood ([3]; -3.015 h, 250 ppm, during exposure): 29300 ng/mL
- concentration in blood ([3]; -4.01 h, 50 ppm, during exposure): 1340 ng/mL
- concentration in blood ([3]; -4.01 h, 250 ppm, during exposure): 23600 ng/mL
- concentration in blood ([3]; -5.005 h, 50 ppm, during exposure): 926 ng/mL
- concentration in blood ([3]; -5.005 h, 250 ppm, during exposure): 11700 ng/mL
- concentration in blood ([3]; -5.515 h, 50 ppm, during exposure): 476 ng/mL
- concentration in blood ([3]; -5.515 h, 250 ppm, during exposure): 5840 ng/mL and 6640 ng/mL
- concentration in blood ([4]; 0 h, 200 ppm, Fischer-344): 2940 ng/mL
- concentration in blood ([4]; 258 s, 150 ppm, Osborne-Mendel): 5010 ng/mL
- concentration in blood ([4]; 0.1607 h, 150 ppm, Osborne-Mendel): 3870 ng/mL
- concentration in blood ([4]; 0.2398 h, 150 ppm, Osborne-Mendel): 2830 ng/mL
- concentration in blood ([4]; 0.25 h, 200 ppm, Fischer-344): 851 ng/mL
- concentration in blood ([4]; 0.3387 h, 150 ppm, Osborne-Mendel): 2010 ng/mL
- concentration in blood ([4]; 0.4969 h, 150 ppm, Osborne-Mendel): 1320 ng/mL
- concentration in blood ([4]; 0.665 h, 150 ppm, Osborne-Mendel): 670 ng/mL
- concentration in blood ([4]; 0.9913 h, 150 ppm, Osborne-Mendel): 708 ng/mL
- concentration in blood ([4]; 1.328 h, 150 ppm, Osborne-Mendel): 279 ng/mL
- concentration in blood ([4]; -27 s, 150 ppm, Osborne-Mendel, during exposure): 9390 ng/mL
- concentration in blood ([4]; -2.005 h, 150 ppm, Osborne-Mendel, during exposure): 8290 ng/mL
- concentration in blood ([4]; -3 h, 200 ppm, Fischer-344, during exposure): 3170 ng/mL
- concentration in blood ([4]; -3.34 h, 150 ppm, Osborne-Mendel, during exposure): 8640 ng/mL
- concentration in blood ([4]; -5 h, 200 ppm, Fischer-344, during exposure): 1920 ng/mL
- concentration in blood ([4]; -5.001 h, 150 ppm, Osborne-Mendel, during exposure): 5160 ng/mL
- concentration in blood ([4]; -5.5 h, 200 ppm, Fischer-344, during exposure): 1320 ng/mL
- concentration in blood ([4]; -5.75 h, 200 ppm, Fischer-344, during exposure): 768 ng/mL

SMILES: ClCCCl [1,2-Dichloroethane]
- concentration in blood ([5]; 145 s): 5240 ng/mL
- concentration in blood ([5]; 247 s): 58200 ng/mL
- concentration in blood ([5]; 291 s): 10900 ng/mL
- concentration in blood ([5]; 0.1036 h): 52400 ng/mL
- concentration in blood ([5]; 0.1179 h): 13300 ng/mL
- concentration in blood ([5]; 0.132 h): 43800 ng/mL
- concentration in blood ([5]; 0.1651 h): 12600 ng/mL
- concentration in blood ([5]; 0.1867 h): 44200 ng/mL
- concentration in blood ([5]; 0.1921 h): 12300 ng/mL
- concentration in blood ([5]; 0.2321 h): 11400 ng/mL
- concentration in blood ([5]; 0.2347 h): 43700 ng/mL
- concentration in blood ([5]; 0.2763 h): 39500 ng/mL
- concentration in blood ([5]; 0.2876 h): 11900 ng/mL
- concentration in blood ([5]; 0.3244 h): 38100 ng/mL
- concentration in blood ([5]; 0.3422 h): 11800 ng/mL
- concentration in blood ([5]; 0.3792 h): 37800 ng/mL
- concentration in blood ([5]; 0.3969 h): 11700 ng/mL
- concentration in blood ([5]; 0.4271 h): 38800 ng/mL
- concentration in blood ([5]; 0.4374 h): 11200 ng/mL
- concentration in blood ([5]; 0.5094 h): 37200 ng/mL
- concentration in blood ([5]; 0.5261 h): 10800 ng/mL
- concentration in blood ([5]; 0.7703 h): 31800 ng/mL
- concentration in blood ([5]; 0.7778 h): 9360 ng/mL
- concentration in blood ([5]; 1.018 h): 25700 ng/mL
- concentration in blood ([5]; 1.028 h): 6280 ng/mL
- concentration in blood ([5]; 1.518 h): 20100 ng/mL
- concentration in blood ([5]; 1.525 h): 4200 ng/mL
- concentration in blood ([5]; 2.019 h): 14600 ng/mL
- concentration in blood ([5]; 2.026 h): 4360 ng/mL
- concentration in blood ([5]; 2.519 h): 10500 ng/mL
- concentration in blood ([5]; 2.525 h): 3610 ng/mL
- concentration in blood ([5]; 3.016 h): 1910 ng/mL
- concentration in blood ([5]; 3.027 h): 7170 ng/mL
- concentration in blood ([5]; 3.517 h): 2720 ng/mL
- concentration in blood ([5]; 3.527 h): 4850 ng/mL
- concentration in blood ([5]; 4.013 h): 3030 ng/mL
- concentration in blood ([5]; 4.015 h): 1450 ng/mL
- concentration in blood ([5]; 4.508 h): 862 ng/mL
- concentration in blood ([5]; 4.52 h): 1720 ng/mL
- concentration in blood ([5]; 5.001 h): 703 ng/mL
- concentration in blood ([5]; 5.014 h): 1210 ng/mL

SMILES: ClC(Cl)(Cl)C(Cl)(Cl)Cl [hexachloroethane]
- concentration in expired air ([6]; 0.2509 h): 96.3 ng/mL
- concentration in expired air ([6]; 0.7326 h): 55.5 ng/mL
- concentration in expired air ([6]; 0.9876 h): 48.8 ng/mL
- concentration in expired air ([6]; 1.498 h): 49.2 ng/mL
- concentration in expired air ([6]; 2.489 h): 27.8 ng/mL
- concentration in expired air ([6]; 2.985 h): 19.8 ng/mL
- concentration in expired air ([6]; 4.983 h): 15.7 ng/mL
- concentration in expired air ([6]; 5.975 h): 15.4 ng/mL
- concentration in expired air ([6]; 7.986 h): 7.51 ng/mL
- concentration in expired air ([6]; 8.978 h): 6.78 ng/mL
- concentration in expired air ([6]; 9.998 h): 5.85 ng/mL
- concentration in expired air ([7]; 29.5 min): 79.4 ng/mL
- concentration in expired air ([7]; 0.8034 h): 73.1 ng/mL
- concentration in expired air ([7]; 0.9876 h): 51.1 ng/mL
- concentration in expired air ([7]; 1.653 h): 36.3 ng/mL
- concentration in expired air ([7]; 1.979 h): 26.3 ng/mL
- concentration in expired air ([7]; 2.489 h): 24.2 ng/mL
- concentration in expired air ([7]; 3.509 h): 17.9 ng/mL
- concentration in expired air ([7]; 4.983 h): 10.9 ng/mL
- concentration in expired air ([7]; 5.989 h): 10.1 ng/mL
- concentration in expired air ([7]; 7.236 h): 9.9 ng/mL
- concentration in expired air ([7]; 7.986 h): 8.23 ng/mL
- concentration in expired air ([7]; 8.978 h): 7.36 ng/mL
- concentration in expired air ([7]; 9.998 h): 6.12 ng/mL

— EPA's CvTdb concentration-time database
